{"source": "ChEMBL document CHEMBL3232989", "about": "“First identification of boronic species as novel potential inhibitors of the Staphylococcus aureus NorA efflux pump” (J Med Chem, 2014)", "key": {"Staphylococcus aureus [1]": {"system": "Staphylococcus aureus", "assay": "Antibacterial activity against Staphylococcus aureus ATCC 25923 after 24 hrs by microdilution method", "format": "functional", "conditions": "ATCC 25923, 24 h", "outline": "(§1)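 Broth microdilution in Mueller–Hinton broth, 10^6 CFU/mL per well from an 18 h 37 °C culture. Compounds come from 10 mg/mL DMSO stocks as 2-fold serial dilutions, top 128 mg/L. Plates run 24 h at 37 °C and are read at 620 nm and visually. MIC is the lowest concentration with complete growth inhibition. Duplicates; 2-fold variance accepted.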"}, "Staphylococcus aureus [2]": {"system": "Staphylococcus aureus", "assay": "Antibacterial activity against fluoroquinolone-resistant Staphylococcus aureus 1199B expressing NorA after 24 hrs by microdilution method", "format": "functional", "outline": "as §1"}}, "data": [{"smiles": "CC[C@H]1OC(=O)[C@H](C)[C@@H](O[C@H]2C[C@@](C)(OC)[C@@H](O)[C@H](C)O2)[C@H](C)[C@@H](O[C@@H]2O[C@H](C)C[C@H](N(C)C)[C@H]2O)[C@](C)(O)C[C@@H](C)C(=O)[C@H](C)[C@@H](O)[C@]1(C)O", "note": "[ERYTHROMYCIN]", "values": [{"measurement": "MIC", "setting": "Staphylococcus aureus [1]", "result": 0.5, "unit": "µg/mL"}, {"measurement": "MIC", "setting": "Staphylococcus aureus [2]", "result": 128, "unit": "µg/mL"}]}]}
